In one data set the test system is Candida albicans. In words: Antifungal activity against fluconazole-sensitive Candida albicans ATCC 90028 assessed as growth inhibition at 0.8 to 100 ug/mL after 48 hrs by resazurin dye-based assay. It counts as functional, organism-based. An outline of the steps: (§1)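 Broth microdilution. Test article from 1 μL DMSO in 50 μL cation-adjusted Mueller Hinton II (bacteria) or RPMI 1640 (fungi), plus ~1×10^3 cfu inoculum in the same medium. Incubated 16–20 h at 30–37 °C (48 h for fungi). MIC scored visually as the first well without growth; resazurin added for imaging.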

In the next data set the test system is Pseudomonas aeruginosa. In words: Antibacterial activity against Pseudomonas aeruginosa ATCC 9028 assessed as growth inhibition at 0.8 to 100 ug/mL after 16 to 20 hrs by resazurin dye-based assay. The class given is functional, organism-based. An outline of the steps: as §1
(In general: Alamar Blue is a resazurin reagent that responds to reducing activity.)

Data set [1] concerns Escherichia coli. In words: Antibacterial activity against Escherichia coli K-12 assessed as growth inhibition at 0.8 to 100 ug/mL after 16 to 20 hrs by resazurin dye-based assay. It counts as functional, organism-based. The essentials:
as §1

Data set [2] relates to Staphylococcus aureus. In words: Antibacterial activity against community-acquired methicillin-resistant Staphylococcus aureus BAA-1717 assessed as growth inhibition at 0.8 to 100 ug/mL after 16 to 20 hrs by resazurin dye-based assay. It counts as functional, organism-based. An outline of the steps: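 Broth microdilution. Inoculum from overnight liquid cultures or 2-day colonies, ~1 × 10^3 cfu per well. Compound in DMSO added to cation-adjusted Mueller Hinton II broth (bacteria) or RPMI 1640 (fungi). Incubated at 30–37 °C for 16–20 h, or 48 h for fungi.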

In data set [3] the target is T1, L-aminoadipate-semialdehyde dehydrogenase-phosphopantetheinyl transferase (Homo sapiens) (UniProt Q9NRN7).
T1 sequence (whole entry): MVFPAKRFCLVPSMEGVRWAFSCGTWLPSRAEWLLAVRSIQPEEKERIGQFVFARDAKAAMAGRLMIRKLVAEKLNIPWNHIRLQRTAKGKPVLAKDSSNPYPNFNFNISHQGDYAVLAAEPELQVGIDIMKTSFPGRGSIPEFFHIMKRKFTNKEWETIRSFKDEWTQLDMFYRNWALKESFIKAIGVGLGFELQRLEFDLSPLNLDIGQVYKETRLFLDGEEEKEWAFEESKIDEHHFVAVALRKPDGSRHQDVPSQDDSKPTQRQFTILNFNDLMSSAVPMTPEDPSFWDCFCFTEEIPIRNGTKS
Description: Inhibition of human PPTase up to 125 uM by gel-based fluorescence assay.

A short description of data set [4]: Inhibition of Bacillus subtilis Sfp-PPTase using rhodamine-CoA/BHQ-2-YbbR as substrate preincubated for 15 mins followed by substrate addition by HTS assay.
Data set [5] can be described thus: Chemical stability of the compound in PBS buffer at room temperature measured over 48 hrs by LC/MS analysis. It counts as physicochemical. An outline of the steps: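 Compound held in aqueous media over pH 2–9 and in PBS and HEPES buffers, then monitored for degradation.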
Data set [6] has as its system Staphylococcus aureus. In words: Antibacterial activity against Staphylococcus aureus BK2395 isolated from kidney of 30 mg/kg, ip compound-treated Swiss Webster mouse septicemia model assessed as growth inhibition. It counts as functional, organism-based. The arrangement: dose 30 mg/kg. The essentials:
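Bacteria harvested from the kidneys of septic mice treated with vehicle or compound, five isolates taken per crude sample. MICs measured in parallel with the parental USA500 strain.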

For data set [7], the system named is Staphylococcus aureus. Description: Antibacterial activity against Staphylococcus aureus BK2395 in Swiss Webster mouse septicemia model assessed as increase in survival at 30 mg/kg, ip administered 4 to 48 hrs measured 3 times daily for 14 days relative to vehicle-treated control. The arrangement: dose 30 mg/kg. The class given is functional, organism-based. The essentials: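 MRSA USA500 strain BK2395 used in a mouse sepsis model. Treated animals compared with vehicle, with vancomycin as a reference treatment; survival monitored.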

The subject of data set [8] is Staphylococcus aureus. In words: Antibacterial activity against Staphylococcus aureus BK2395 assessed as growth inhibition in presence of calf serum. The class given is functional.
Another data set has as its system Mus musculus. In words: Toxicity in CD-1 mouse at 30 mg/kg, ip measured over 24 hrs. The class given is organism-based. The arrangement: dose 30 mg/kg, route intraperitoneal. The settings on record: in vivo. An outline of the steps: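 Male CD1 mice, 6–8 weeks old, given 30 mg/kg ip in 5% DMSO/10% Solutol/water. Clinical observations recorded over 24 h.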
The nature of data set [9]: Mean residence time required for 63.2% elimination of drug in CD-1 mouse at 3 mg/kg, iv. It counts as ADME, organism-based. Also on record: dose 3 mg/kg, route intravenous. The settings on record: in vivo. The essentials: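 Male CD1 mice, 6–8 weeks old, given 3 mg/kg iv as a solution in 5% DMSO/10% Solutol in water. Plasma sampled at eight time points over 24 h, in triplicate; MRT defined as time to eliminate 63.2% of the iv dose.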

The nature of data set [10]: AUC (infinity) in CD-1 mouse at 30 mg/kg, ip. The class given is ADME, organism-based. Also on record: time infinity, dose 30 mg/kg, route intraperitoneal. The settings on record: plasma. The essentials:
(§2)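 Male CD1 mice, 6–8 weeks old. Dosed iv at 3 mg/kg or ip at 30 mg/kg as a solution in 5% DMSO/10% Solutol in water. Plasma sampled in triplicate at eight time points over 24 h.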

Data set [11] can be described thus: AUC (infinity) in CD-1 mouse at 3 mg/kg, iv. To be noted: plasma. The arrangement: time infinity, dose 3 mg/kg, route intravenous. It counts as ADME, organism-based. The essentials: as §2
Data set [12] is described as follows: Cmax in CD-1 mouse at 30 mg/kg, ip. The class given is ADME, organism-based. The arrangement: dose 30 mg/kg, route intraperitoneal. To be noted: in vivo. An outline of the steps: as §2
The nature of data set [13]: Permeability of the compound by PAMPA. The class given is physicochemical.
The target in the next data set is CYP2D6 (Homo sapiens, UniProt P10635). Description: Inhibition of CYP2D6 (unknown origin) using dextromethorphan as substrate at 3 uM relative to control. The class given is ADME. The settings on record: probe dextromethorphan. An outline of the steps: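 Compound at 3 μM co-incubated with CYP substrates: dextromethorphan for 2D6, 6β-hydroxytestosterone for 3A4. Percent inhibition reported; done at Pharmaron.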
Sequence of CYP2D6 (P10635 whole entry): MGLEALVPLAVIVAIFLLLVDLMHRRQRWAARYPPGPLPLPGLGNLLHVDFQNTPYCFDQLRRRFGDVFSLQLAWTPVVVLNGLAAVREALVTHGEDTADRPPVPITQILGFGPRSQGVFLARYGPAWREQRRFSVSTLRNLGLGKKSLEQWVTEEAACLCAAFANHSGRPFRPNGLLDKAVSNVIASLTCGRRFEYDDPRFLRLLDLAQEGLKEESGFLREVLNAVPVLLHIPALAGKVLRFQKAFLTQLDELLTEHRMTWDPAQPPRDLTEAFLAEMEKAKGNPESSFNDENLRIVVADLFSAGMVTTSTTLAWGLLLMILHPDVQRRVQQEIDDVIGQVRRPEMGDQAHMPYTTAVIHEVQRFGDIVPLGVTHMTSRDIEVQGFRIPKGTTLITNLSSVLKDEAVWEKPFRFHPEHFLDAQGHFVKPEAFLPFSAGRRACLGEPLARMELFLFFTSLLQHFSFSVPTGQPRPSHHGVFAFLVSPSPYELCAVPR

In the next data set the test system is Liver microsome. In words: Half life in rat liver microsomes in presence of NADPH. It counts as ADME. The essentials:
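Liver microsomes from mouse or rat incubated with compound in the presence of NADPH. Mouse assay done at Pharmaron.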

For another data set, the system named is Bacillus subtilis. In words: Antibacterial activity against Bacillus subtilis OKB105 assessed as effect on doubling time in log phase at 0.53 to 1.1 ug/mL after 28 hrs. It counts as functional, organism-based. An outline of the steps: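 B. subtilis OKB105 cultured with compound at 0.53 or 1.1 µg/mL against a vehicle control. Culture density and surfactin titer sampled periodically over 28 h.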

The test system of data set [14] is Escherichia coli. In words: Antibacterial activity against wild type Escherichia coli BW25113 assessed as growth inhibition at 1.8 to 250 ug/mL after 16 to 20 hrs by broth dilution method in presence of AcrAB-TolC inhibitor phenylarginine-beta-napthamide. The class given is functional. The essentials: (§3)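 E. coli BW25113 (wild type) and JW0451 (ΔacrB) tested by broth dilution in cation-adjusted Mueller Hinton II, ~1×10^3 cfu, 16–20 h. Growth shown with resazurin. Checkerboard combination with the efflux inhibitor PAβN in the wild type.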
A general note: Dilution methods test growth across graded concentrations, often in twofold steps.

Data set [15] concerns Escherichia coli. Description: Antibacterial activity against wild type Escherichia coli BW25113 assessed as growth inhibition at 1.8 to 250 ug/mL after 16 to 20 hrs by broth dilution method. The class given is functional. The essentials: as §3

Active and inactive are the calls of the source.

Consider 1 compound from ChEMBL document CHEMBL3124880, “4-(3-Chloro-5-(trifluoromethyl)pyridin-2-yl)-N-(4-methoxypyridin-2-yl)piperazine-1-carbothioamide (ML267), a potent inhibitor of bacterial phosphopantetheinyl transferase that attenuates secondary metabolism and thwarts bacterial growth” (J Med Chem, 2014).

In general, inhibition refers to the relative decrease from the control value, in per cent. By IC50 is commonly meant the concentration that gives 50% inhibition. Low values mean greater potency, high ones weaker potency. Usually MIC stands for the least concentration at which growth counts as inhibited. A word on the MRT: it is the average time that molecules of a dose stay in the body. A word on the AUC(0-inf): it is total exposure, with the tail of the curve extrapolated. Low readings indicate less exposure, high ones more exposure. Broadly, the Cmax is the highest concentration seen after dosing.

For `COc1ccnc(NC(=S)N2CCN(c3ncc(C(F)(F)F)cc3Cl)CC2)c1`, the “growth inhibition (GI)” value in the data set on Candida albicans, with Pseudomonas aeruginosa, in the data set with Escherichia coli [1] and in the data set with Escherichia coli [15] was “inactive” in each case. Also, the “growth inhibition (GI)” value in the data set on Staphylococcus aureus [2], in the data set with Staphylococcus aureus [6] and in the data set on Escherichia coli [14] was “Active” throughout. Further, in data set [3], the inhibition result is “inactive”. This compound came in with a half-maximal inhibitory concentration (IC50) in data set [4] of 290 nM. The Stability result in data set [5] is “Stable”. For the same compound, the outcome in the data set on Staphylococcus aureus [7] and with Bacillus subtilis was inactive. Further, in the data set with Staphylococcus aureus [8], the minimal inhibitory concentration (MIC) is above 57 µM. Also, the Activity result in the data set on Mus musculus is “Non-toxic”. In data set [9], this compound gave an MRT of 3.4 h. Moreover, the AUC(0-inf) in data set [10] turned out to be 68900 ng·h/mL; in data set [11], 6980 ng·h/mL. In data set [12], this compound came in with a Cmax of 17600 ng/mL. The permeability in data set [13] was found to be 1120 ×10⁻⁶ cm/s. The compound also had an inhibition at 3 µM on CYP2D6 of 25%. Further, the t1/2 in the data set with Liver microsome is above 0.5 h.
